Measured values published in ChEMBL document CHEMBL2440053, “New route to the 5-((arylthio- and heteroarylthio)methylene)-3-(2,2,2-trifluoroethyl)-furan-2(5H)-ones--key intermediates in the synthesis of 4-aminoquinoline γ-lactams as potent antimalarial compounds” (Bioorg Med Chem Lett, 2013).

How the values were obtained:
HUVEC [1] = assay: Cytotoxicity against HUVEC up to 100 uM after 24 hrs by Tryptan Blue assay; format: cell-based; conditions: human
Plasmodium falciparum [2] = assay: Antimalarial activity against chloroquine-sensitive Plasmodium falciparum 3D7 after 48 to 72 hrs by SYBR green-1 assay; format: functional, organism-based
In short: (§1)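 P. falciparum culture tested in vitro on the CQ-sensitive 3D7 or CQ-resistant W2 clone. Each experiment was run twice, with wells in triplicate. IC50 in nM is the mean of at least two experiments.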

Plasmodium falciparum [3] = assay: Antimalarial activity against chloroquine-resistant Plasmodium falciparum W2 after 48 to 72 hrs by SYBR green-1 assay; format: functional, organism-based; in short: as §1
Plasmodium falciparum [4] = assay: Resistant index, ratio of IC50 for chloroquine-resistant Plasmodium falciparum W2 to IC50 for chloroquine-sensitive Plasmodium falciparum 3D7; format: functional
HUVEC [5] = assay: Cytotoxicity against HUVEC at 0.01 to 50 umol/L after 24 hrs by Tryptan Blue assay; format: cell-based; conditions: human
In short: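 Human umbilical vein endothelial cells (HUVEC) were exposed to final concentrations from 0.01 up to 50 μM. Cytotoxicity was reported as an IC50 or as a minimum cytotoxic value extrapolated from the tested range.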

SMILES	Activity (HUVEC [1])	IC50 (Plasmodium falciparum [2])	IC50 (Plasmodium falciparum [3])	Ratio IC50 (Plasmodium falciparum [4])	Activity (HUVEC [5])
CN(CCNc1ccnc2cc(Cl)ccc12)CCN1C(=O)C(CC(F)(F)F)=CC1(O)CSc1ccc(Cl)cc1 (centres undefined)	Non-toxic	55 nM	57 nM	–	–
Cn1cnnc1SCC1(O)C=C(CC(F)(F)F)C(=O)N1CCNc1ccnc2cc(Cl)ccc12 (centres undefined)	–	499 nM	> 1600 nM	>3.2	–
O=C1C(CC(F)(F)F)=CC(O)(CSc2ncccn2)N1CCNc1ccnc2cc(Cl)ccc12 (centres undefined)	–	278 nM	458 nM	1.65	Non-toxic
CN(CCNc1ccnc2cc(Cl)ccc12)CCN1C(=O)C(CC(F)(F)F)=CC1(O)CSc1ccccc1 (centres undefined)	Non-toxic	47 nM	55 nM	–	–
O=C1C(CC(F)(F)F)=CC(O)(CSc2ccccn2)N1CCNc1ccnc2cc(Cl)ccc12 (centres undefined)	–	179 nM	218 nM	1.22	Non-toxic
O=C1C(CC(F)(F)F)=CC(O)(CSc2ccccc2)N1CCNc1ccnc2cc(Cl)ccc12 (centres undefined)	–	107 nM	167 nM	1.56	Non-toxic
O=C1C(CC(F)(F)F)=CC(O)(CSc2ccc(F)cc2)N1CCNc1ccnc2cc(Cl)ccc12 (centres undefined)	–	305 nM	759 nM	2.49	Non-toxic
O=C1C(CC(F)(F)F)=CC(O)(CSc2cccc[n+]2[O-])N1CCNc1ccnc2cc(Cl)ccc12 (centres undefined)	–	242 nM	274 nM	1.13	Non-toxic
CN(CCNc1ccnc2cc(Cl)ccc12)CCN1C(=O)C(CC(F)(F)F)=CC1(O)CSc1ccc(Br)cc1 (centres undefined)	Non-toxic	45 nM	42 nM	–	–
O=C1C(CC(F)(F)F)=CC(O)(CSc2ccncc2)N1CCNc1ccnc2cc(Cl)ccc12 (centres undefined)	–	89 nM	666 nM	7.48	–
COc1ccc(SCC2(O)C=C(CC(F)(F)F)C(=O)N2CCNc2ccnc3cc(Cl)ccc23)cc1 (centres undefined)	–	101 nM	173 nM	1.71	Non-toxic
